Experimental data taken from ChEMBL document CHEMBL4376841, “Discovery of a Synergistic Inhibitor of cAMP-Response Element Binding Protein (CREB)-Mediated Gene Transcription with 666-15” (J Med Chem, 2019).
The source made the active and inactive calls. The calls are words filed in the database; no cut-off is given here.

What was measured:
[1] = Drug metabolism in pH 7.4 PBS assessed as 3-(3-aminopropoxy)-N-(4-chloro-2-hydroxy-phenyl)naphthalene-2-carboxamide formation by NMR analysis
[2] = Drug metabolism in pH 7.4 PBS assessed as 3,4-Dihydronaphtho[2,3-f][1,4]oxazepin-5(2H)-one formation by NMR analysis
[3] = Solubility in ddIH2O; format: physicochemical; conditions: ddIH2O (double-deionized water)
[4] = Drug metabolism in pH 7.4 PBS assessed as tert-butyl 3-(3-(2-(tert-butoxycarbonyloxy)-4-chlorophenylcarbamoyl)naphthalen-2-yloxy)propylcarbamate formation by NMR analysis
[5] = Inhibition of CREB (unknown origin) expressed in HEK293T cells assessed as inhibition of forskolin-induced CREB transcription activity incubated for 30 mins by luciferase reporter gene assay; format: cell-based; conditions: Homo sapiens, HEK-293T, 0.5 h
Outline: (§1)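 HEK293T cells were transfected for 3 h with pCRE-RLuc (Renilla luciferase driven by three tandem CRE copies), then replated and left to attach overnight. Compounds, alone or combined, were added 30 min before Fsk (10 μM), followed by 5 h at 37 °C. Renilla luciferase was normalised to well protein (RLU/μg). IC50 came from nonlinear regression; at least two independent experiments in triplicate.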

[6] = Drug level in pH 7.4 PBS treated with 2-(3-(2-Aminoethoxy)-2-naphthamido)-5-chlorophenyl 3-(3- Aminopropoxy)-2-naphthoate Dihydrochloride assessed as compound formation by NMR analysis; format: physicochemical; conditions: buffer
[7] = organism: Homo sapiens; assay: (§2) Synergistic potentiation of 2-(3-(2-Aminoethoxy)-2-naphthamido)-5-chlorophenyl 3-(3- Aminopropoxy)-2-naphthoate Dihydrochloride-induced inhibition of CREB (unknown origin) expressed in HEK293T cells assessed as inhibition of forskolin-induced CREB transcription activity by measuring combination index at 5 to 10 uM incubated for 30 mins by luciferase reporter gene assay based Chou-Talalay method; format: cell-based
Outline: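 CRE-driven Renilla luciferase reporter in transfected HEK293T cells. Combinations were added 30 min before Fsk (10 μM) for 5 h. Activity was normalised to protein. Combination indexes were calculated by the Chou-Talalay method: CI > 1.0 antagonism, CI = 1.0 additive, CI < 1.0 synergy.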

[8] = tested on: MDA-MB-231; assay: Growth inhibition of human MDA-MB-231 cells at 0.5 to 1 uM incubated for 72 hrs by MTT assay; format: functional, cell-based
Outline: (§3)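 MDA-MB-231 cells were seeded at 1000/well, attached overnight, then given compounds (alone or combined) for 72 h at 37 °C. MTT (0.5 mg/mL) was added for 3 h, formazan dissolved in DMSO, and A570 read. Growth % = 100×(A_treated − A_initial)/(A_control − A_initial), with time-0 baseline.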

[9] = organism: Homo sapiens; assay: as §2, with “activity” for “activity by measuring combination index”, “assay” for “assay based Chou-Talalay method”; format: cell-based; outline: as §1
[10] = tested on: MDA-MB-231; assay: Synergistic potentiation of 2-(3-(2-Aminoethoxy)-2-naphthamido)-5-chlorophenyl 3-(3- Aminopropoxy)-2-naphthoate Dihydrochloride-induced growth inhibition of human MDA-MB-231 cells incubated for 72 hrs by MTT assay; format: functional; outline: as §3
[11] = organism: Homo sapiens; assay: (§4) Inhibition of CREB in HEK293T cells assessed as inhibition of Fsk-induced NR4A2 gene expression at 5 uM pre-incubated for 1 hr before Fsk stimulation for 45 mins by qRT-PCR analysis; format: cell-based
Outline: (§5)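 HEK293T cells in DMEM/10% FBS were pretreated with compounds, singly or in combination, for 1 h, then stimulated with Fsk (10 μM) for 45 min. Total RNA was isolated and NR4A2 transcript measured by qRT-PCR using the ΔΔCt method, with HPRT as reference. SEM of two independent experiments in triplicate; Student t-test.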

[12] = Inhibition of Kix-Kid interaction (unknown origin) by biochemical split Renilla luciferase complementation assay; design: species or system Homo sapiens
[13] = organism: Homo sapiens; assay: as §4, with “Synergistic potentiation of 50 nM 2-(3-(2-Aminoethoxy)-2-naphthamido)-5-chlorophenyl 3-(3- Aminopropoxy)-2-naphthoate Dihydrochloride-induced inhibition” for “Inhibition”; format: cell-based; outline: as §5

Row | Structure (SMILES) | solubility [3] | IC50 [5] | Drug uptake [6] | Activity [9] | other results
1 | NCCCOc1cc2ccccc2cc1C(=O)Nc1ccc(Cl)cc1O |  | 26.3 µM | Active | Active | CI [7]: < 1; growth inhibition (GI) [8]: inactive; CI [10]: <1; inhibition [11]: inactive; IC50 [12]: > 50 µM; Activity [13]: Active
2 | CC(C)(C)OC(=O)NCCCOc1cc2ccccc2cc1C(=O)Nc1ccc(Cl)cc1OC(=O)C(C)(C)C |  |  | Active |  | 
3 | O=C1NCCOc2cc3ccccc3cc21 |  | > 50 µM | Active | inactive | 

The next lines start with results.

Row | solubility [3] | IC50 [5] | Drug uptake [6] | Structure (SMILES) | Activity [9] | other results
4 | > 100 mg/mL | 0.25 µM |  | Cl.Cl.NCCCOc1cc2ccccc2cc1C(=O)Oc1cc(Cl)ccc1NC(=O)c1cc2ccccc2cc1OCCN |  | Drug metabolism [1]: Metabolite detected; Drug metabolism [2]: 29%; Drug metabolism [4]: 47%
5 | < 0.5 mg/mL |  |  | Cl.NCCCOc1cc2ccccc2cc1C(=O)NCCOc1cc2ccccc2cc1C(=O)Nc1ccc(Cl)cc1O |  | 
